# Laboratory results from ChEMBL document CHEMBL3351736, “A promising camptothecin derivative: Semisynthesis, antitumor activity and intestinal permeability” (Eur J Med Chem, 2014).
# The source made the active and inactive calls. The rule behind the calls is not given here.
# How the values were obtained:
# [1] = system: A-375; experiment: Induction of apoptosis in human A375 cells assessed as inhibition of DNA synthesis at 0.8 to 1.6 uM after 24 hrs by BrdU staining-based ELISA; format: functional, cell-based
# Procedure, shortened: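 BrdU colorimetric cell proliferation ELISA. Cells seeded at 25,000 per well, compounds added 24 h after seeding and incubated 24 h. Cells fixed and the immunoassay run per kit. Absorbance read at 370-492 nm over 3 intervals of 5 min; absorbance difference proportional to BrdU incorporation. Mean of three separate experiments in triplicate, compared with untreated control.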
# [2] = system: A-375; experiment: Induction of apoptosis in human A375 cells assessed as p53 phosphorylation at Ser15 by Western blotting analysis; format: functional, cell-based
# Procedure, shortened: (§1)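 Cells treated 24 h. About 10^6 cells lysed on ice 15 min in Hepes pH 7.4/Triton X-100 buffer with phosphatase and protease inhibitors, then spun 13,000 × g. 30 µg protein run on 12% SDS-PAGE and blotted to nitrocellulose. Primary anti-phospho-p53 (Ser15) and anti-p53 at 1:1000 for 2 h at room temperature, then HRP secondary and ECL densitometry. Results referred to untreated control.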
# [3] = system: Small intestine; experiment: Effective permeability in Wistar rat small intestine assessed as absorption rate coefficient at 50 uM measured after 5 mins in every 5 min interval up to 30 mins; format: ADME, tissue-based
# Procedure, shortened: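 Male Wistar rats fasted 2 h with water available, then anaesthetised with diazepam (1.67 mg/kg), ketamine (50 mg/kg) and atropine (1 mg/kg) and kept at 37°C on a heated surface. In situ intestinal perfusion. Perfusate sampled from 5 min at 5 min intervals up to 30 min. Absorption rate constant (Ka) and Peff derived.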
# [4] = Effective permeability in Wistar rat small intestine at 50 uM measured after 5 mins in every 5 min interval up to 30 mins; format: ADME, tissue-based; settings: not told, read-out: Peff
# Procedure, shortened: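 In situ intestinal perfusion in male Wistar rats fasted 2 h with water allowed. Anaesthesia with diazepam (1.67 mg/kg), ketamine (50 mg/kg) and atropine (1 mg/kg); animals kept at 37 °C. Perfusate sampled every 5 min from 5 to 30 min; absorption rate constant and Peff derived.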
# [5] = system: Caco-2; experiment: Induction of apoptosis in human Caco2 cells assessed as early apoptotic cells at 0.5 uM after 24 hrs by Annexin V/propidium iodide staining-based flow cytometric analysis (reference value: 0.72 +/- 0.03%); format: functional
# [6] = system: Caco-2; experiment: Induction of apoptosis in human Caco2 cells assessed as vital cells at 0.5 uM after 48 hrs by Annexin V/propidium iodide staining-based flow cytometric analysis (reference value: 96.67 +/- 1.02%); format: functional
# [7] = system: Caco-2; experiment: Induction of apoptosis in human Caco2 cells assessed as vital cells at 0.5 uM after 24 hrs by Annexin V/propidium iodide staining-based flow cytometric analysis (reference value: 96.67 +/- 1.02%); format: functional
# [8] = system: Caco-2; experiment: Induction of apoptosis in human Caco2 cells assessed as late apoptotic cells at 0.5 uM after 48 hrs by Annexin V/propidium iodide staining-based flow cytometric analysis (reference value: 2.20 +/- 0.77%); format: functional
# [9] = system: Caco-2; experiment: Induction of apoptosis in human Caco2 cells assessed as necrotic cells at 0.5 uM after 48 hrs by Annexin V/propidium iodide staining-based flow cytometric analysis (reference value: 0.41 +/- 0.02%); format: functional
# [10] = system: Caco-2; experiment: Induction of apoptosis in human Caco2 cells assessed as early apoptotic cells at 0.05 uM after 24 hrs by Annexin V/propidium iodide staining-based flow cytometric analysis (reference value: 0.72 +/- 0.03%); format: functional
# [11] = system: Caco-2; experiment: Induction of apoptosis in human Caco2 cells assessed as early apoptotic cells at 0.05 uM after 48 hrs by Annexin V/propidium iodide staining-based flow cytometric analysis (reference value: 0.72 +/- 0.03%); format: functional
# [12] = system: MDA-MB-231; experiment: Induction of apoptosis in human MDA-MB-231 cells assessed as p53 phosphorylation at Ser15 by Western blotting analysis; format: functional, cell-based; procedure, shortened: as §1
structure (smiles),measurement,setting,value
CC[C@@]1(O)C(=O)OCc2c1cc1n(c2=O)Cc2cc3c(CN(C)C)c(O)ccc3nc2-1.Cl [TOPOTECAN HYDROCHLORIDE],Activity,[1],Active
same,Activity,[2],Active
same,Ka,[3],2.25 h⁻¹
same,"Papp at 5 min, 50 µM",[4],558 nm/s
same,Activity,[5],4.4%
same,Activity,[6],38.26%
same,Activity,[7],53.08%
same,Activity,[8],53.12%
same,Activity,[9],2.88%
same,Activity,[10],5.42%
same,Activity,[11],2.36%
same,Activity,[12],Active
